Assay results published in ChEMBL document CHEMBL1132187, “Synthesis, in vitro antiproliferative activity, and DNA-binding properties of hybrid molecules containing pyrrolo[2,1-c][1, 4]benzodiazepine and minor-groove-binding oligopyrrole carriers” (J Med Chem, 1999).

Tests used:
Jurkat = test: In vitro inhibition of Jurkat cell proliferation; format: functional, cell-based; conditions: Homo sapiens
Summary of the method: (§1)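 Exponentially growing cells kept as stationary suspension in RPMI 1640 with 10% FCS, 2 mM L-glutamine, penicillin/streptomycin; exposed to a range of drug concentrations (DMSO stock 1 mg/mL, diluted just before addition) for 4 days; survivors counted by Coulter counter. IC50 vs untreated controls, duplicate cultures per concentration, experiments repeated at least twice, vehicle controls included.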

Nucleic Acid = test: Inhibitory concentration against human estrogen receptor(ER) polymerase chain reaction product; format: nucleic-acid assay
Summary of the method: (§2)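 Target DNA was 20 ng of pBLCAT8ERCAT1 plasmid, preincubated 5 min at room temperature with increasing drug amounts, then PCR-amplified with Taq: 92 °C 1 min, 55 °C annealing 1 min, 72 °C 1 min. Products run on 2% agarose gels; IC50 is the concentration giving 50% inhibition of ER PCR product generation.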

[1] = tested on: Human immunodeficiency virus 1; test: Inhibitory concentration against HIV-1 LTR polymerase chain reaction product; format: functional
Summary of the method: as §2, with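 “preamplified, purified PCR product,” for “pBLCAT8ERCAT1 plasmid,”, “62” for “55”, “of” for “of ER”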

K562 = test: In vitro inhibition of K-562 cell proliferation; format: functional, cell-based; conditions: Homo sapiens; summary of the method: as §1
[2] = Inhibitory concentration against human c-myc polymerase chain reaction product; format: functional
Summary of the method: as §2, with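 “preamplified, purified PCR product,” for “pBLCAT8ERCAT1 plasmid,”, “62” for “55”, “of” for “of ER”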

**Q.** Which IC50 (Jurkat) does the source give for `COc1cc2c(cc1OCCC(=O)Nc1cc(C(=O)NCCC(=N)N)n(C)c1)N=C[C@@H]1CCCN1C2=O` here?
**A.** Its IC50 is 80000 nM.

**Q.** What about the IC50 (Nucleic Acid) of the same compound?
**A.** The IC50 was 3000 nM.

**Q.** What about the IC50 [1] of the same compound?
**A.** The IC50 was 1000 nM.

**Q.** And the IC50 (K562)?
**A.** The IC50 was greater than 100000 nM.

**Q.** What about the IC50 [2] of the same compound?
**A.** The IC50 was 4000 nM.

**Q.** For `COC(=O)CCOc1cc2c(cc1OC)C(=O)N1CCC[C@H]1C=N2`, which IC50 (Jurkat) is on record?
**A.** The IC50 was 3000 nM.

**Q.** And the IC50 (Nucleic Acid)?
**A.** Its IC50 is greater than 250000 nM.

**Q.** And the IC50 [1]?
**A.** The IC50 was greater than 250000 nM.

**Q.** And the IC50 (K562)?
**A.** Its IC50 is 1500 nM.

**Q.** What about the IC50 [2] of the same compound?
**A.** Its IC50 is greater than 250000 nM.

**Q.** For `Cn1cc(NC(=O)c2cc(NC(=O)c3cc(NC(=O)c4cc(N)cn4C)cn3C)cn2C)cc1C(=O)NCCC(=N)N`, which IC50 (Jurkat) is on record?
**A.** The IC50 was 25000 nM.

**Q.** And the IC50 (Nucleic Acid)?
**A.** The IC50 was 500 nM.

**Q.** What about the IC50 [1] of the same compound?
**A.** The IC50 was 20000 nM.

**Q.** And the IC50 (K562)?
**A.** Its IC50 is 12000 nM.

**Q.** What about the IC50 [2] of the same compound?
**A.** The IC50 was 12000 nM.

**Q.** For `COc1cc2c(cc1OCCC(=O)Nc1cc(C(=O)Nc3cc(C(=O)Nc4cc(C(=O)NCCC(=N)N)n(C)c4)n(C)c3)n(C)c1)N=C[C@@H]1CCCN1C2=O`, which IC50 (Jurkat) is on record?
**A.** Its IC50 is 800 nM.

**Q.** What about the IC50 (Nucleic Acid) of the same compound?
**A.** Its IC50 is 800 nM.

**Q.** What about the IC50 [1] of the same compound?
**A.** The IC50 was 2000 nM.

**Q.** What about the IC50 (K562) of the same compound?
**A.** The IC50 was 700 nM.

**Q.** And the IC50 [2]?
**A.** Its IC50 is 2500 nM.

**Q.** For `Cn1cc(NC(=O)c2cc(NC(=O)c3cc(NC=O)cn3C)cn2C)cc1C(=O)NCCC(=N)N`, which IC50 (Jurkat) is on record?
**A.** Its IC50 is 20000 nM.

**Q.** And the IC50 (Nucleic Acid)?
**A.** Its IC50 is 5000 nM.

**Q.** What about the IC50 [1] of the same compound?
**A.** Its IC50 is 50000 nM.

**Q.** What about the IC50 (K562) of the same compound?
**A.** The IC50 was 12000 nM.

**Q.** And the IC50 [2]?
**A.** The IC50 was 25000 nM.

**Q.** With `COc1cc2c(cc1OC)C(=O)N1CCC[C@H]1C=N2` as the compound, how does the IC50 (Jurkat) read?
**A.** Its IC50 is 2200 nM.

**Q.** And the IC50 (K562)?
**A.** Its IC50 is 1000 nM.

**Q.** What does the source list for `COc1cc2c(cc1OCCC(=O)Nc1cc(C(=O)Nc3cc(C(=O)Nc4cc(C(=O)Nc5cc(C(=O)NCCC(=N)N)n(C)c5)n(C)c4)n(C)c3)n(C)c1)N=C[C@@H]1CCCN1C2=O`?
**A.** IC50 (Jurkat): 70 nM; IC50 (Nucleic Acid): 200 nM; IC50 [1]: 2000 nM; IC50 (K562): 40 nM; IC50 [2]: 2000 nM

**Q.** With `COc1cc2c(cc1OCCC(=O)Nc1cc(C(=O)Nc3cc(C(=O)NCCC(=N)N)n(C)c3)n(C)c1)N=C[C@@H]1CCCN1C2=O` as the compound, how does the IC50 (Jurkat) read?
**A.** Its IC50 is 50000 nM.

**Q.** And the IC50 (Nucleic Acid)?
**A.** The IC50 was 2000 nM.

**Q.** And the IC50 [1]?
**A.** The IC50 was 800 nM.

**Q.** And the IC50 (K562)?
**A.** The IC50 was 6000 nM.

**Q.** What about the IC50 [2] of the same compound?
**A.** The IC50 was 6000 nM.
